Data published in PMC10147382 (ACS chemical neuroscience, 2022).
Read-outs that look alike come from different tables or passages of the source.

What was measured:
5-HT1B receptor = 5-HT1B receptor (Homo sapiens, UniProt P28222); experiment: 5-HTome G protein activation BRET screen; format: cell-based; conditions: 5-HTome screen
In short: (§1)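 Human 5-HT receptors (12 in the panel) are tested by G protein-dissociation BRET2. Cells are reverse-transfected about 48 h before assay with receptor:Gα-Rluc8:Beta:GFP2-γ (TRUPATH) at 1:1:1:1 and plated in 1% dFBS. Drug is added in HBSS/20 mM HEPES pH 7.4 with 0.3% BSA and 0.03% ascorbic acid, then incubated 60 min at 37°C. Coelenterazine 400a is 5 uM final. The 510/400 ratio is normalized to % positive control, with EC50/Emax from log(agonist) vs response. Three independent experiments in triplicate.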

5-HT2A receptor [1] = biological target: T1, 5-HT2A receptor (Homo sapiens, UniProt P28223); experiment: Calcium flux assay; format: cell-based
In short: (§2)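 Flp-In 293 T-Rex cells stably carry tetracycline-inducible human 5-HT2A or 5-HT2C. Expression is induced with tetracycline (2 ug/mL) the day before, with about 7,500 cells/well in 1% dialyzed FBS. Cells are loaded with Fluo-4 Direct for 1 h at 37°C in HBSS/20 mM HEPES pH 7.4 with 2.5 mM probenecid, then held 15 min at RT. Fluorescence is read 10 s baseline, then 5-10 min after drug. Peak fold-over-basal or AUC is normalized to % 5-HT, with EC50/Emax from nonlinear regression.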

5-HT1e receptor = 5-HT1e receptor (Homo sapiens, UniProt P28566); experiment: 5-HTome G protein activation BRET screen; format: cell-based; conditions: 5-HTome screen
In short: as §1

5-HT1A receptor = 5-HT1A receptor (Homo sapiens, UniProt P08908); experiment: 5-HTome G protein activation BRET screen; format: cell-based; conditions: 5-HTome screen
In short: as §1

5-HT1F receptor = 5-HT1F receptor (Homo sapiens, UniProt P30939); experiment: 5-HTome G protein activation BRET screen; format: cell-based; conditions: 5-HTome screen
In short: as §1

5-HT1D receptor = 5-HT1D receptor (Homo sapiens, UniProt P28221); experiment: 5-HTome G protein activation BRET screen; format: cell-based; conditions: 5-HTome screen
In short: as §1

5-HT2A receptor [2] = biological target: T1, 5-HT2A receptor; experiment: G protein; format: cell-based
[3] = tested on: auxilin knockout (KO) mice; experiment: Auxilin KO Parkinson's model, balance beam; format: in vivo, mouse; conditions: 10 mg/kg i.p., 15 to 30 minutes after treatment
In short: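 Auxilin KO and WT mice aged 9-12 months, sex balanced, n=5-7/group. Vehicle is 0.85% saline i.p. at 10 ml/kg. Test compound is 10 mg/kg i.p. in 0.85% saline with 2 molar equivalents of glacial acetic acid, at 10 ml/kg. Baseline testing is done one week before treatment and repeated 15-30 min post-dose. Balance beam: mice walk a raised narrow beam to a safety box, scored as average crossing time and crossings per minute. Mean ± S.E.M.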

5-HT2B receptor = 5-HT2B receptor (Homo sapiens, UniProt P41595); experiment: G protein; format: cell-based
rabbits = conditions: cited from earlier work
mice [4] = experiment: Head twitch response; format: in vivo, mouse
mice [5] = experiment: Novelty suppressed feeding; format: in vivo, mouse; conditions: 7 days post-drug administration; 10mg/kg
5-HT2C receptor [6] = biological target: T2, 5-HT2C receptor (Homo sapiens, UniProt P28335); experiment: Calcium flux assay; format: cell-based; conditions: relative to 5-HT
T2 sequence (P28335 33-458): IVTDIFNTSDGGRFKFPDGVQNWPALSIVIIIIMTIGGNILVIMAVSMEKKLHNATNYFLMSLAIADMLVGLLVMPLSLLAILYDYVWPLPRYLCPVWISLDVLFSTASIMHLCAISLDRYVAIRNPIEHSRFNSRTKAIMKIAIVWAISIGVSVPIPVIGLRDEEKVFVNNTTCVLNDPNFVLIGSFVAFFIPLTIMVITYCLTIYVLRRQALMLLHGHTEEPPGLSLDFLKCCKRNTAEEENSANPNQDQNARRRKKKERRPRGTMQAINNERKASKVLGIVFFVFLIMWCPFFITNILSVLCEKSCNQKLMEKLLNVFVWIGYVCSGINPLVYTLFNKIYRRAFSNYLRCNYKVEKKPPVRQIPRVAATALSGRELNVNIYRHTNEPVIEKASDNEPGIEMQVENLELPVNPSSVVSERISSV
In short: as §2

[7] = tested on: auxilin knockout (KO) mice; experiment: Auxilin KO Parkinson's model, hind limb clasping; format: in vivo, mouse; conditions: 10 mg/kg i.p., 15 to 30 minutes after treatment
In short: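 Auxilin KO and WT mice aged 9-12 months, sex balanced, n=5-7/group, treated i.p. with vehicle (0.85% saline) or test compound at 10 mg/kg in saline with 2 molar equivalents of acetic acid, at 10 ml/kg. Testing is done one week pre-treatment and 15-30 min post-dose. Mice are held by the tail base and lowered for 30 s. Clasping is scored 0 (none), 1 (one limb) or 2 (both limbs), and total clasping duration is recorded. Kruskal-Wallis with Dunn's post hoc test.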

mice [8] = experiment: Elevated plus maze; format: in vivo, mouse; conditions: 30 minutes and 4 hours post single s.c. injection
In short: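 Elevated plus maze in mice given a single subcutaneous injection of test compound or a reference psychedelic. Time in open vs closed arms and arm entries are scored at 30 min and 4 h post-injection. n=10/group, mean ± S.E.M. Analysis is two-way ANOVA with Dunnett's post hoc test.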

humans = conditions: cited from earlier work
5-HT2A receptor [9] = biological target: T1, 5-HT2A receptor; experiment: Radioligand displacement assay; format: binding; conditions: standard radioligand 125I-DOI
cats = conditions: 10 mg/kg, s.c., versus (R)-DOM 0.5 mg/kg; cited from earlier work
patients = conditions: cited from earlier work
rats = conditions: 10 mg/kg, s.c. or i.p. ref 12, 13; cited from earlier work
5-HT2C receptor [10] = biological target: T2, 5-HT2C receptor; experiment: G protein; format: cell-based
mice [11] = experiment: Open field test; format: in vivo, mouse; conditions: for effect on general locomotion: s.c.
[12] = read-out: EC50 (Gq), Gq dissociation BRET

Chain of 5-HT2B receptor (P41595 whole entry): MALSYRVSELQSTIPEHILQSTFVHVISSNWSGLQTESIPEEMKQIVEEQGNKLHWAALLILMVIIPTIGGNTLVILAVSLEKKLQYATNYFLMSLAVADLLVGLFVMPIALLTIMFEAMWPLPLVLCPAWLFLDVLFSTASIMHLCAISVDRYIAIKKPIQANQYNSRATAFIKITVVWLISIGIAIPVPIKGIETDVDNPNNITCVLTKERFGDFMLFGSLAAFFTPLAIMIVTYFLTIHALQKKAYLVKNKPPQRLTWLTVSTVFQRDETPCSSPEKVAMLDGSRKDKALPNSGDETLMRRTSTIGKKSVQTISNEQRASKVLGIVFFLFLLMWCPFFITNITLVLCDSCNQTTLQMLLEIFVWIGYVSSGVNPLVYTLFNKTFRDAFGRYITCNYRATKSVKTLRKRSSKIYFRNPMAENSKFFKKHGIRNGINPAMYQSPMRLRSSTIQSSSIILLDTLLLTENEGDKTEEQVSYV
T1 sequence (P28223 whole entry): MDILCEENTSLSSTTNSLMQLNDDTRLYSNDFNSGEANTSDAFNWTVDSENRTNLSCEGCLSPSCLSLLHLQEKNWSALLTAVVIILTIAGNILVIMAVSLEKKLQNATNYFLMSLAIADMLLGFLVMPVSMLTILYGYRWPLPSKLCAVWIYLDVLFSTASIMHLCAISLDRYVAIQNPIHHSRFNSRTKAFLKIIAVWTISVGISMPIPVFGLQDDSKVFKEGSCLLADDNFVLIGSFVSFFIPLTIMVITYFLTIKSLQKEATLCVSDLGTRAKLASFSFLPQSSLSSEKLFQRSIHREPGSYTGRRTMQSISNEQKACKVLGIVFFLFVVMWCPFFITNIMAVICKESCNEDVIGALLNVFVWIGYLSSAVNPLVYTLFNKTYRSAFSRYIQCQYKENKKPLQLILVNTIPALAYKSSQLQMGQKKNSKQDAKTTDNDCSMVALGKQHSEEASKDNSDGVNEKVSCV
Chain of 5-HT1D receptor (P28221 whole entry): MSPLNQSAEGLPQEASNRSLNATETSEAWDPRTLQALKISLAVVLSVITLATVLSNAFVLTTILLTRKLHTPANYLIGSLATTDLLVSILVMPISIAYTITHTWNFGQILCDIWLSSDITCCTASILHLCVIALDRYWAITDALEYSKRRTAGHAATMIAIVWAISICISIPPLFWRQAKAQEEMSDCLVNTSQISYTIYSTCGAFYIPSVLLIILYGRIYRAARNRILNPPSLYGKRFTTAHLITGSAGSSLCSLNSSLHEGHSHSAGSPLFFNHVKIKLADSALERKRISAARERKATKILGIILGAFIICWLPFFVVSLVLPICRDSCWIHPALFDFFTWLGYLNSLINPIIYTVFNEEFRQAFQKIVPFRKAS
Chain of 5-HT1e receptor (P28566 whole entry): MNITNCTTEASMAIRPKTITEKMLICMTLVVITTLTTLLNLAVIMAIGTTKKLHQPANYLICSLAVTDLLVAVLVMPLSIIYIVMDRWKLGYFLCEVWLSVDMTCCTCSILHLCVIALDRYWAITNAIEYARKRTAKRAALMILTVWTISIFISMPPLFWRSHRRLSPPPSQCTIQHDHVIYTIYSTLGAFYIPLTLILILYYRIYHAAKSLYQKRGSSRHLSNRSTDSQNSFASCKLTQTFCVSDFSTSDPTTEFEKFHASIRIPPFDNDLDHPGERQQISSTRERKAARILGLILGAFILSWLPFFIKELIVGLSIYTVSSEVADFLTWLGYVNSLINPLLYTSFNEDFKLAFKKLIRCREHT
Chain of 5-HT1A receptor (P08908 whole entry): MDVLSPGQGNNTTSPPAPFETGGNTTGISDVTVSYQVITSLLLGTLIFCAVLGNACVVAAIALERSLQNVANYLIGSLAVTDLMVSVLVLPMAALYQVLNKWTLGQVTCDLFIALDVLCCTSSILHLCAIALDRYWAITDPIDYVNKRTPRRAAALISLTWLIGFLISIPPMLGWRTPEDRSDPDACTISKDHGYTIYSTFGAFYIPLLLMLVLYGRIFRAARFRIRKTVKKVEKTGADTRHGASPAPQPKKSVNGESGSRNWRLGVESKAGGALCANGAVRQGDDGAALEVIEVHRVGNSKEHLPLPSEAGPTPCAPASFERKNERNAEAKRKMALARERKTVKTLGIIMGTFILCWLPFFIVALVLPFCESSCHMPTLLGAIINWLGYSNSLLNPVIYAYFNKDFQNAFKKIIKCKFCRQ
Chain of 5-HT1B receptor (P28222 whole entry): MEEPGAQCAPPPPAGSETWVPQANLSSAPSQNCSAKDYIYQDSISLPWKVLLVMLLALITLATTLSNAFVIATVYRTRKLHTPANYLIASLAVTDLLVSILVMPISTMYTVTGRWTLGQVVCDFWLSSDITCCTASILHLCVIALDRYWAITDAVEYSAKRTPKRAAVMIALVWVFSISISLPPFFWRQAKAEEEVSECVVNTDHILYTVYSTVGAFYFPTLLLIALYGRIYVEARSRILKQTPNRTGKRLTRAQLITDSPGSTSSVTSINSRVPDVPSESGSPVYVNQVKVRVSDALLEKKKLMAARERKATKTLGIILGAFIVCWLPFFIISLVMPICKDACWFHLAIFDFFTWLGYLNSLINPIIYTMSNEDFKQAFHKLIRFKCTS
Chain of 5-HT1F receptor (P30939 whole entry): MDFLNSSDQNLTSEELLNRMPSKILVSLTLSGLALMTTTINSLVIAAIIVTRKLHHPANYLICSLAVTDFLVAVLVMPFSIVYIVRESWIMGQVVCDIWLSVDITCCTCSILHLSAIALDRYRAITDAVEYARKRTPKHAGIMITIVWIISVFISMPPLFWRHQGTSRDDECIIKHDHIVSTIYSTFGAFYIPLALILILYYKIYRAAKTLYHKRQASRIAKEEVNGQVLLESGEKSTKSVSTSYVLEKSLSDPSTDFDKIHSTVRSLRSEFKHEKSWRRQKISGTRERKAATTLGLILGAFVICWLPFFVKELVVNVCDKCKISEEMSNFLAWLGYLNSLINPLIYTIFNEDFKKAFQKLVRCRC

In the case of `CC[C@@H](N)Cc1cc(OC)c(C)cc1OC` [(R)-Ariadne], the EC50 (5-HT1B receptor) is reported as 4000 nM, the EC50 (5-HT2A receptor [1]; read-out: EC50 (calcium flux)) is reported as 30 nM and the “Emax (calcium flux)” value (5-HT2A receptor [1]; relative to 5-HT) is reported as 96%. The EC50 (5-HT1e receptor) was 300 to 600 nM, the EC50 (5-HT1A receptor) was 300 to 600 nM and the EC50 (5-HT1F receptor) was 300 to 600 nM. For the same compound, the EC50 (5-HT1D receptor) was 300 to 600 nM, the EC50 (5-HT2A receptor [2]; 5-HTome screen) was < 1000 nM and the Emax (5-HT2A receptor [2]; 5-HTome screen) was > 70%. For the same compound, the EC50 (5-HT2A receptor [2]; [12]) was 149 nM, the “number of balance beam runs, Aux-KO mice post-treatment” value [3] was “significantly higher and comparable to WT mice” and the EC50 (5-HT2B receptor; 5-HTome screen) was < 1000 nM. The Emax (5-HT2B receptor; 5-HTome screen) was > 70%, the EC50 (5-HT2B receptor; [12]) was 739 nM and the “shift in potency between (R)-DOM and (R)-Ariadne” value (rabbits) was 25 fold. The “HTR after pretreatment with 5-HT2A antagonist MDL100,907 (volinanserin)” value (mice [4]; MDL100907 0.01 and 0.032 mg/kg ip 15 min prior) was “completely inhibited”, the “dose of peak (maximum) HTR” value (mice [4]; s.c.) was 10 mg/kg and the “latency to bite food pellets” value (mice [5]) was “dose-dependent trend toward reducing latency to bite”. For the same compound, the “Emax (calcium flux)” value (5-HT2C receptor [6]) was 60%, the “clasping duration, Aux-KO mice” value [7] was “down to zero” and the “clasping score, Aux-KO mice” value [7] was “down to zero”. For the same compound, the “effect on open arm entries and time” value (mice [8]) was “acute anxiogenic-like effect”, the “hallucinogenic / psychoactive effect” value (humans; 25 mg p.o. ref 6) was “no hallucinogenic effect but a mild threshold psychoactive effect” and the psychedelic effects (humans; 100-300 mg, geriatric senile subjects ref 38) was “no psychedelics effects”. The hallucinogenic effects (humans; up to 270 mg, healthy subjects ref 14) was “No hallucinations or perceptual alterations were observed”, the hallucinogenic effects (humans; up to (and beyond) 100 mg per day, route not specified ref 8) was “no hallucinations” and the hallucinogenic effects (humans; up to (and beyond) 100 mg per day, route not specified ref 8, listed as BL-3912A) was “lack of hallucinogenic effects”. The Ki (5-HT2A receptor [9]) was 53 nM, the DOM-like effects (cats) was “nearly no DOM-like effects” and the “effect in geriatric senile subjects” value (patients; 50 mg per day ref 8) was “Improvement in alertness, mobility and sociability”. For the same compound, the “effect in subjects with Parkinson's disease” value (patients; 100 mg per day ref 8) was “nearly complete remission of symptoms”, the “effect in patients with schizophrenia and bipolar disorder” value (patients; 50-100 mg per day ref 8) was “rapid remission of psychotic symptoms” and the avoidance behavior (rats) was “improved avoidance behavior”. The EC50 (5-HT2C receptor [10]; 5-HTome screen) was < 1000 nM, the Emax (5-HT2C receptor [10]; 5-HTome screen) was > 70% and the EC50 (5-HT2C receptor [10]; [12]) was 249 nM. For the same compound, the “effect on general locomotion” value (mice [11]; 10 mg/kg) was “minor sedative effect”, the “effect on general locomotion” value (mice [11]; 30 mg/kg) was “marked sedation” and the “time in the center of the arena” value (mice [11]; mouse, in vivo) was “trend for spending less time in the center of the arena”.
